In brackets after ≈: the same amount, converted by molar mass. Activity calls are given as the source filed them.
Tests used:
[1] = test system: Escherichia coli; assay: Antibacterial activity against Escherichia coli DH5[alpha] at 100 uM after 23 hrs by broth dilution assay; type: functional, organism-based
How it was run: (§1)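 Overnight LB culture of E. coli DH5α grown at 37 °C, diluted to OD600 0.1 in LB with 2.5 mM CaCl2; compound added from DMSO stock to final 50 or 100 µM. Incubated at 37 °C with absorbance at 595 nm followed over 23 h.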

[2] = Cytotoxicity against human HeLa 229 cells assessed as cell viability at 50 uM after 28 hrs using resazurin staining by fluorescence microscopy; type: cell-based; conditions: read-out: Activity
How it was run: (§2)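 HeLa 229 viability measured at 50 and 25 µM using resazurin added 4 h before read-out; cell-free wells with medium plus compound exclude chemical reduction of resazurin. Scored relative to DMSO control, plus microscopic scoring; non-toxic defined as at least 70% viability versus control. Triplicates, repeated at least three times.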

[3] = test system: Yersinia pseudotuberculosis; assay: Antibacterial activity against Yersinia pseudotuberculosis expressing pIB102 at 100 uM after 23 hrs by broth dilution assay; type: functional, organism-based
How it was run: (§3)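 Wild-type pIB102 grown overnight in LB at room temperature, diluted to OD600 = 0.1 in LB with 2.5 mM CaCl2. Compound added from DMSO stock to final 50 and 100 µM. Incubated at 37 °C with absorbance at 595 nm read over 23 h.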

[4] = test system: Yersinia pseudotuberculosis; assay: Antibacterial activity against Yersinia pseudotuberculosis expressing pIB102 at 50 uM after 23 hrs by broth dilution assay; type: functional, organism-based; how it was run: as §3
[5] = test system: Yersinia pseudotuberculosis YPIII; assay: Inhibition of T3S in Yersinia pseudotuberculosis YPIII expressing yopE-luxAB at 3.13 uM after 3 hrs by luciferase reporter gene assay
How it was run: (§4)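 Strain YPIII pIB102 (yopE-luxAB) grown overnight at room temperature in BHI with 5 mM EGTA and 20 mM MgCl2 (calcium depletion), adjusted to OD600 0.088–0.095. Compound added from DMSO at 1.56–200 µM final (eight concentrations). Shaken 1 h at room temperature, then 2 h at 37 °C. Decanal added and light emission read immediately. Triplicates, repeated at least three times.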

[6] = test system: Chlamydia trachomatis; assay: Antibacterial activity against Chlamydia trachomatis infected in human HeLa 229 cells after 35 hrs by fluorescence microscopy; type: functional
How it was run: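 HeLa 229 monolayers infected with C. trachomatis serovar L2, MOI 0.3; compounds diluted in RPMI 1640 with 10% FCS, 2 mM L-glutamine, 8 µg/mL gentamicin (DMSO final 1%) added 1 h post-infection at 50, 25, 12.5, 6.25, 3.13 µM. 35 h at 37 °C, 5% CO2; methanol fixation, immunostaining, fluorescence microscopy at 200×. MIC = lowest concentration with no intracellular inclusions; duplicates, ≥3 occasions.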

[7] = test system: Yersinia pseudotuberculosis YPIII; assay: Inhibition of T3S in Yersinia pseudotuberculosis YPIII expressing yopE-luxAB at 6.25 uM after 3 hrs by luciferase reporter gene assay; how it was run: as §4
[8] = test system: Yersinia pseudotuberculosis YPIII; assay: Inhibition of T3S in Yersinia pseudotuberculosis YPIII expressing yopE-luxAB at 25 uM after 3 hrs by luciferase reporter gene assay; how it was run: as §4
[9] = test system: Yersinia pseudotuberculosis YPIII; assay: Inhibition of T3S in Yersinia pseudotuberculosis YPIII expressing yopE-luxAB at 1.56 uM after 3 hrs by luciferase reporter gene assay; how it was run: as §4
[10] = test system: Yersinia pseudotuberculosis YPIII; assay: Inhibition of T3S in Yersinia pseudotuberculosis YPIII expressing yopE-luxAB at 200 uM after 3 hrs by luciferase reporter gene assay; how it was run: as §4
[11] = test system: Yersinia pseudotuberculosis YPIII; assay: Inhibition of T3S in Yersinia pseudotuberculosis YPIII expressing yopE-luxAB at 50 uM after 3 hrs by luciferase reporter gene assay; how it was run: as §4
[12] = test system: Yersinia pseudotuberculosis YPIII; assay: Inhibition of T3S in Yersinia pseudotuberculosis YPIII expressing yopE-luxAB at 100 uM after 3 hrs by luciferase reporter gene assay; how it was run: as §4
[13] = test system: Escherichia coli; assay: Antibacterial activity against Escherichia coli DH5[alpha] at 50 uM after 23 hrs by broth dilution assay; type: functional, organism-based; how it was run: as §1
[14] = test system: Yersinia pseudotuberculosis YPIII; assay: Inhibition of T3S in Yersinia pseudotuberculosis YPIII expressing yopE-luxAB at 12.5 uM after 3 hrs by luciferase reporter gene assay; how it was run: as §4
[15] = Cytotoxicity against human HeLa 229 cells assessed as cell viability at 25 uM after 28 hrs using resazurin staining by fluorescence microscopy; type: cell-based; conditions: read-out: Activity; how it was run: as §2

Row | Compound | Activity [1] | viability at 28 h, 50 µM [2] [%] | Activity [3] | Activity [4] | inhibition [5] [%] | MIC [6] [µM] | inhibition [7] [%] | inhibition [8] [%] | inhibition [9] [%] | inhibition [10] [%] | inhibition [11] [%] | inhibition [12] [%] | Activity [13] | inhibition [14] [%] | viability at 28 h, 25 µM [15] [%]
1 | COc1cccc(C(=O)N/N=C/c2cc(Br)ccc2O)c1 | inactive | 65 | inactive | inactive | 15 | 25 (≈ 8.73 µg/mL) | 8 | 22 | 6 | 77 | 44 | 71 | inactive | 15 | 73
2 | O=C(N/N=C/c1cccc(F)c1O)c1cccc(C(F)(F)F)c1 | inactive |  | inactive | inactive | 3 |  | 5 | 30 | -10 | 65 | 32 | 48 | inactive | 14 | 
3 | COc1cc(Br)cc(/C=N/NC(=O)c2sc3ccccc3c2Cl)c1O | inactive |  | inactive | inactive | 10 |  | 12 | 23 | -6 | 39 | 34 | 40 | inactive | 20 | 
4 | O=C(N/N=C/c1cc(Cl)cc(Cl)c1O)c1ccccc1[N+](=O)[O-] | inactive |  | inactive | inactive | 16 |  | 8 | 18 | -4 | 92 | 61 | 88 | inactive | 4 | 
5 | O=C(N/N=C/c1ccc(O)c(O)c1O)c1ccccc1[N+](=O)[O-] | inactive |  | inactive | inactive | 5 |  | 16 | 22 | -8 | 96 | 36 | 74 | inactive | 20 | 
6 | N#CCC(=O)N/N=C/c1cc(Br)ccc1O | inactive |  | inactive | inactive | 11 |  | 6 | 55 | 0 | 99 | 86 | 97 | inactive | 22 | 
7 | COc1cccc(C(=O)N/N=C/c2cc(OC)cc(OC)c2O)c1 | inactive |  | inactive | inactive | 4 |  | 9 | 20 | -7 | 76 | 43 | 63 | inactive | 13 | 
8 | CC(C)(C)c1ccc(O)c(/C=N/NC(=O)CC23CC4CC(CC(C4)C2)C3)c1 | inactive |  | inactive | inactive | 3 |  | 10 | 17 | -6 | -1 | 10 | 17 | inactive | 13 | 
9 | CCN(CC)c1ccc(/C=N/NC(=O)c2cc(Cl)cc(Cl)c2)c(O)c1 | inactive |  | inactive | inactive | 19 |  | 22 | 34 | -6 | 46 | 43 | 46 | inactive | 29 | 

From ChEMBL document CHEMBL1156948, “Statistical molecular design of a focused salicylidene acylhydrazide library and multivariate QSAR of inhibition of type III secretion in the Gram-negative bacterium Yersinia” (Bioorg Med Chem, 2010)
